ChEMBL document CHEMBL1151761, “Radiohalogenated prostate-specific membrane antigen (PSMA)-based ureas as imaging agents for prostate cancer” (J Med Chem, 2008)

Columns and labels:
Assay type in all cases: ADME, organism-based
[1] = Ratio of drug level in tumor to spleen of human PSMA expressing PC3 PIP and PSMA deficient human PC3 flu cells xenografted SCID mouse at 2 uCi, iv after 2 hrs; settings: in vivo
Summary of the method: (§1)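 Male SCID mice carried subcutaneous xenografts: PSMA+ PC-3 PIP behind the left shoulder and PSMA− PC-3 flu behind the right, 1–5 × 10^6 cells in HBSS. Mice were used at 3–5 mm tumor diameter. 2 μCi was given by tail vein, and 4 mice per time point were killed by cervical dislocation. %ID/g came from a standard dilution of the dose, decay-corrected. Ratio is PIP tumor %ID/g to organ %ID/g.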

[2] = Ratio of drug level in tumor to blood of human PSMA expressing PC3 PIP and PSMA deficient human PC3 flu cells xenografted SCID mouse at 2 uCi, iv after 5 hrs
Summary of the method: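 Male SCID mice carried subcutaneous xenografts of PSMA+ PC-3 PIP cells behind the left shoulder and PSMA− PC-3 flu cells behind the right (1–5 × 10^6 cells in HBSS), used at a tumour diameter of 3–5 mm. Each mouse received 2 μCi of radioiodinated tracer via the tail vein. Tissues were harvested at each time point for %ID/g against a standard dilution of the dose, decay-corrected. Ratios are PIP tumour:organ.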

[3] = Ratio of drug level in tumor to heart of human PSMA expressing PC3 PIP and PSMA deficient human PC3 flu cells xenografted SCID mouse at 2 uCi, iv after 2 hrs; settings: in vivo
Summary of the method: (§2)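 Male SCID mice carried subcutaneous PSMA+ PC-3 PIP (left shoulder) and PC-3 flu (right shoulder) xenografts, 1-5 × 10^6 cells in HBSS, and were used at 3-5 mm tumor diameter. Tail-vein injection of 2 µCi radioligand; four mice per time point, killed by cervical dislocation. %ID/g from a standard dilution of the dose, decay-corrected, mean ± SD; PIP tumor:organ ratios.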

[4] = Ratio of drug level in tumor to large intestine of human PSMA expressing PC3 PIP and PSMA deficient human PC3 flu cells xenografted SCID mouse at 2 uCi, iv after 30 mins; settings: in vivo, 0.5 h; summary of the method: as §2
[5] = Ratio of drug level in tumor to small intestine of human PSMA expressing PC3 PIP and PSMA deficient human PC3 flu cells xenografted SCID mouse at 2 uCi, iv after 5 hrs; settings: in vivo; summary of the method: as §1
[6] = Ratio of drug level in tumor to muscle of human PSMA expressing PC3 PIP and PSMA deficient human PC3 flu cells xenografted SCID mouse at 2 uCi, iv after 5 hrs; settings: in vivo; summary of the method: as §2
Lung = test: Biodistribution in lung of PSMA expressing human PC3 PIP and PSMA deficient human PC3 flu cells xenografted SCID mouse at 2 uCi, iv after 60 mins; settings: in vivo, 1 h
Liver [7] = test: Biodistribution in liver of PSMA expressing human PC3 PIP and PSMA deficient human PC3 flu cells xenografted SCID mouse at 2 uCi, iv after 60 mins; settings: in vivo, 1 h
Stomach = test: Biodistribution in stomach of PSMA expressing human PC3 PIP and PSMA deficient human PC3 flu cells xenografted SCID mouse at 2 uCi, iv after 30 mins; settings: in vivo, 0.5 h
[8] = Ratio of drug level in tumor to spleen of human PSMA expressing PC3 PIP and PSMA deficient human PC3 flu cells xenografted SCID mouse at 2 uCi, iv after 5 hrs; settings: in vivo; summary of the method: as §1
Kidney = test: Biodistribution in kidney of PSMA expressing human PC3 PIP and PSMA deficient human PC3 flu cells xenografted SCID mouse at 2 uCi, iv after 2 hrs; settings: in vivo
Spleen [9] = test: Biodistribution in spleen of PSMA expressing human PC3 PIP and PSMA deficient human PC3 flu cells xenografted SCID mouse at 2 uCi, iv after 60 mins; settings: in vivo, 1 h
[10] = Ratio of drug level in tumor to heart of human PSMA expressing PC3 PIP and PSMA deficient human PC3 flu cells xenografted SCID mouse at 2 uCi, iv after 30 mins; settings: in vivo, 0.5 h; summary of the method: as §2
[11] = Biodistribution in small intestine of PSMA expressing human PC3 PIP and PSMA deficient human PC3 flu cells xenografted SCID mouse at 2 uCi, iv after 60 mins; settings: in vivo, 1 h; summary of the method: as §2
[12] = Ratio of drug level in tumor to stomach of human PSMA expressing PC3 PIP and PSMA deficient human PC3 flu cells xenografted SCID mouse at 2 uCi, iv after 60 mins; settings: in vivo, 1 h; summary of the method: as §1
[13] = Ratio of drug level in tumor to liver of human PSMA expressing PC3 PIP and PSMA deficient human PC3 flu cells xenografted SCID mouse at 2 uCi, iv after 5 hrs; settings: in vivo; summary of the method: as §2
Blood = test: Biodistribution in blood of PSMA expressing human PC3 PIP and PSMA deficient human PC3 flu cells xenografted SCID mouse at 2 uCi, iv after 2 hrs; settings: in vivo
Spleen [14] = test: Biodistribution in spleen of PSMA expressing human PC3 PIP and PSMA deficient human PC3 flu cells xenografted SCID mouse at 2 uCi, iv after 2 hrs; settings: in vivo
[15] = Ratio of drug level in tumor to pancreas of human PSMA expressing PC3 PIP and PSMA deficient human PC3 flu cells xenografted SCID mouse at 2 uCi, iv after 2 hrs; settings: in vivo; summary of the method: as §2
Liver [16] = test: Biodistribution in liver of PSMA expressing human PC3 PIP and PSMA deficient human PC3 flu cells xenografted SCID mouse at 2 uCi, iv after 2 hrs; settings: in vivo
[17] = Ratio of drug level in tumor to lung of human PSMA expressing PC3 PIP and PSMA deficient human PC3 flu cells xenografted SCID mouse at 2 uCi, iv after 60 mins; settings: in vivo, 1 h; summary of the method: as §2
[18] = Biodistribution in large intestine of PSMA expressing human PC3 PIP and PSMA deficient human PC3 flu cells xenografted SCID mouse at 2 uCi, iv after 2 hrs; settings: in vivo; summary of the method: as §2
[19] = Ratio of drug level in tumor to small intestine of human PSMA expressing PC3 PIP and PSMA deficient human PC3 flu cells xenografted SCID mouse at 2 uCi, iv after 60 mins; settings: in vivo, 1 h; summary of the method: as §1
[20] = Ratio of drug level in tumor to small intestine of human PSMA expressing PC3 PIP and PSMA deficient human PC3 flu cells xenografted SCID mouse at 2 uCi, iv after 2 hrs; settings: in vivo; summary of the method: as §1
[21] = Biodistribution in PC3 flu tumor of PSMA expressing human PC3 PIP and PSMA deficient human PC3 flu cells xenografted SCID mouse at 2 uCi, iv after 5 hrs; settings: in vivo; summary of the method: as §2
[22] = Ratio of drug level in tumor to pancreas of human PSMA expressing PC3 PIP and PSMA deficient human PC3 flu cells xenografted SCID mouse at 2 uCi, iv after 5 hrs; settings: in vivo; summary of the method: as §1
[23] = Biodistribution in PC3 PIP tumor of PSMA expressing human PC3 PIP and PSMA deficient human PC3 flu cells xenografted SCID mouse at 2 uCi, iv after 60 mins; settings: in vivo, 1 h
[24] = Ratio of drug level in tumor to kidney of human PSMA expressing PC3 PIP and PSMA deficient human PC3 flu cells xenografted SCID mouse at 2 uCi, iv after 2 hrs; settings: in vivo; summary of the method: as §2
Urinary bladder = test: Biodistribution in bladder of PSMA expressing human PC3 PIP and PSMA deficient human PC3 flu cells xenografted SCID mouse at 2 uCi, iv after 60 mins; settings: in vivo, 1 h

Compound `O=C(O)CC[C@H](NC(=O)N[C@@H](CCCCNC(=O)c1ccc([18F])cc1)C(=O)O)C(=O)O` has a Ratio [1] of 1, a Kp at 5 h [2] of 117 and a Ratio [3] of 25. It also gave a Ratio [4] of 7, a Ratio [5] of 35 and a Ratio [6] of 35. The Drug uptake (Lung) was 0.5 % ID/g, the Drug uptake (Liver [7]) was 5.8 % ID/g and the Drug uptake (Stomach) was 0.8 % ID/g. For the same compound, the Ratio [8] was 3.5, the Drug uptake (Kidney) was 29 % ID/g and the Drug uptake (Spleen [9]) was 7.2 % ID/g. It also gave a Ratio [10] of 11, a Drug uptake [11] of 0.6 % ID/g and a Ratio [12] of 26. It also gave a Ratio [13] of 3.5, a Drug uptake (Blood) of 0.4 % ID/g and a Drug uptake (Spleen [14]) of 4.4 % ID/g. For the same compound, the Ratio [15] was 25, the Drug uptake (Liver [16]) was 11.7 % ID/g and the Ratio [17] was 13. The Drug uptake [18] was 0.2 % ID/g, the Ratio [19] was 11 and the Ratio [20] was 12. The Drug uptake [21] was 0.1 % ID/g, the Ratio [22] was 70 and the Drug uptake [23] was 6.4 % ID/g. For the same compound, the Ratio [24] was 0.1 and the Drug uptake (Urinary bladder) was 17 % ID/g.
